Reference: ChEMBL document CHEMBL1142437, “Constrained analogues of procaine as novel small molecule inhibitors of DNA methyltransferase-1” (J Med Chem, 2008)
Active and inactive are the calls of the source. The rule behind the calls is not given here.

How the values were obtained:
[1] = biological target: DNA (cytosine-5)-methyltransferase 1 (Homo sapiens) (UniProt P26358); test: Inhibition of human recombinant DNMT1 expressed in Sf9 cells
HL-60 = test: Induction of chromosomal satellite repeats demethylation in human HL60 cells at 0.5 mM after 72 hrs; format: functional, cell-based
How it was run: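 HL60 human myeloid leukemia cells exposed 72 h to 0.5 mM drug in DMSO, DMSO (1%) as control. Methylation of chromosomal satellite repeats (C1S2) assessed by COBRA assay on genomic DNA.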

DNA (cytosine-5)-methyltransferase 1 (Homo sapiens), sequence (P26358 whole entry): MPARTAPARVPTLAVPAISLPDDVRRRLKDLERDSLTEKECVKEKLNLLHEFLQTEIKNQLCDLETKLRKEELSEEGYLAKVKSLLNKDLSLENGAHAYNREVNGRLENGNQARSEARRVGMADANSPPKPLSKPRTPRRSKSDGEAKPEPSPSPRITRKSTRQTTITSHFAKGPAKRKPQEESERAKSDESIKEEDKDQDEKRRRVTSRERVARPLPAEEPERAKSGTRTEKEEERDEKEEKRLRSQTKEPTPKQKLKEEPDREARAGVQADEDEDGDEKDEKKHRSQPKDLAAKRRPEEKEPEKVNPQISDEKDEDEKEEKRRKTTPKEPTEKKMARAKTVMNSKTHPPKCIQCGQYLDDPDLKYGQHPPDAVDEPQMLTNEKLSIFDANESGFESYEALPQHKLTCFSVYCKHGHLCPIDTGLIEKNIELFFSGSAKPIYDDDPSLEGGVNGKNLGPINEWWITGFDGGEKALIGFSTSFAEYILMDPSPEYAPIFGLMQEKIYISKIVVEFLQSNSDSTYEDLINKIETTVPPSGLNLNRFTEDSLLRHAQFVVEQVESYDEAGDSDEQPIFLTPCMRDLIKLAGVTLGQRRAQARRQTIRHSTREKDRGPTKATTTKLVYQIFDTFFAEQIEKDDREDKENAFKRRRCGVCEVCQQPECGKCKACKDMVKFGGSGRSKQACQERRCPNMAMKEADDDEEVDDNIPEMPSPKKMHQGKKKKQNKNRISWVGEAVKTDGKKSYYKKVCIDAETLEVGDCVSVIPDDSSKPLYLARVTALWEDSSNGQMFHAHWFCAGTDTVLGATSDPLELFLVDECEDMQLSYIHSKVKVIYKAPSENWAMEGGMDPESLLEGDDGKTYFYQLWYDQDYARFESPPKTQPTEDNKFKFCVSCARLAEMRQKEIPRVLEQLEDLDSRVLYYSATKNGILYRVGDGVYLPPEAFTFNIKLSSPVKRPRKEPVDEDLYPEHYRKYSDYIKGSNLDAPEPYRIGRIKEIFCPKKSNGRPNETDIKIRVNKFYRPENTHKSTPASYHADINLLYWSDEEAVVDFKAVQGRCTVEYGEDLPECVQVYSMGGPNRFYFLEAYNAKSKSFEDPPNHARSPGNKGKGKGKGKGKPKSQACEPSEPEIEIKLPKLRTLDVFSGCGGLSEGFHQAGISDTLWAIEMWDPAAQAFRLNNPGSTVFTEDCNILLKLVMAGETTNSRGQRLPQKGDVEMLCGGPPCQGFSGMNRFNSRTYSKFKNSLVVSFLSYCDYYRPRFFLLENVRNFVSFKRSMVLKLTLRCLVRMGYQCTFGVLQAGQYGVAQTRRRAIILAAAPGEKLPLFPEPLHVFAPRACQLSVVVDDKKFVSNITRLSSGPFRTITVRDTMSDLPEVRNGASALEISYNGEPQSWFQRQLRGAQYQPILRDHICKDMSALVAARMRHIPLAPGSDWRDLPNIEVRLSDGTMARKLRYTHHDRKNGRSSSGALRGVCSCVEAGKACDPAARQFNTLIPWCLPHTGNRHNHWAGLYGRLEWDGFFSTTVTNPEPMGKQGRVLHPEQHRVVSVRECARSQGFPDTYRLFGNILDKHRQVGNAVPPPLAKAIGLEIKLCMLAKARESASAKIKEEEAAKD

| Activity [1] | SMILES | Activity (HL-60) |
| --- | --- | --- |
| Active | CCN(CC)C[C@H]1COC(c2ccc([N+](=O)[O-])cc2)=N1 |  |
|  | CCN(CC)CCOC(=O)c1ccc(N)cc1 | Active |
| Active | CCN(CC)C[C@H]1CN=C(c2ccc([N+](=O)[O-])cc2)O1 |  |
| Active | O=[N+]([O-])c1ccc(C2=NC[C@H](CN3CCCC3)O2)cc1 | Active |
| Active | CCN(CC)C[C@@H]1COC(c2ccc([N+](=O)[O-])cc2)=N1 |  |
| Active | CCN(CC)C[C@@H]1CN=C(c2ccc([N+](=O)[O-])cc2)O1 |  |
| Active | O=[N+]([O-])c1ccc(C2=N[C@H](CN3CCCC3)CO2)cc1 |  |
| Active | O=[N+]([O-])c1ccc(C2=N[C@@H](CN3CCCC3)CO2)cc1 |  |
